Experimental data taken from ChEMBL document CHEMBL4196106, “From Naproxen Repurposing to Naproxen Analogues and Their Antiviral Activity against Influenza A Virus” (J Med Chem, 2018).
Active and inactive are the calls of the source. No cut-off for these calls is given here.

Experiments:
Influenza A virus [1] = test: Stabilization of Influenza A virus nucleoprotein assessed as melting temperature at 5 to 15 uM measured for 10 mins
[2] = Binding affinity to Influenza A virus nucleoprotein by surface plasmon resonance analysis
MDCK = test: Inhibition of nucleoprotein/polymerase acidic protein (1 to 27 residues) interaction in Influenza A virus (A/WSN/1933 (H1N1)) infected in MDCK cells by Western blot analysis; format: cell-based
Outline: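 MDCK cells were infected with A/WSN/33 at MOI 2 for 18 h and lysed in PBS with protease inhibitors and 0.5% NP40 by freezing; nucleic acids were not digested. Streptavidin beads loaded with 250 µM biotinylated PA(1-27) were incubated with the lysate 18 h at 4 °C, with or without compound. Bound NP was detected by anti-NP monoclonal western blot.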

Influenza A virus [3] = test: Inhibition of Influenza A virus nucleoprotein/polymerase acidic protein (1 to 27 residues) complex formation at 100 nM by surface plasmon resonance analysis
Outline: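 Biotinylated PA(1-27) was captured on the chip at about 1500 RU, with a scrambled peptide on the same chip at similar RU. NP (12–2500 nM), alone or as NP-DNA complex, was injected with or without compound up to 50 µM. Running buffer was 20 mM Tris-HCl pH 7.4, 300 mM NaCl, 0.005% P20, at 25 °C and 30 µl/min. Regeneration used guanidinium chloride then 10 mM NaOH.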

Influenza A virus [4] = test: Antiviral activity against Influenza A virus (A/WSN/1933(H1N1)) infected in MDCK cells at MOI of 10^-3 assessed as decrease in viral load after 48 hrs by crystal violet staining-based plaque assay; format: functional, organism-based
Outline: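 Serum-starved MDCK cells, 0.32 x 10^6 per well, were infected with A/WSN/33 at MOI 10^-3 (multi-cycle). Compound (0.1–500 µM) or vehicle was added immediately after adsorption. After 48 h, titres in clarified supernatant were read by plaque assay with crystal violet. Runs were in triplicate, repeated at least twice, and IC50 came from a dose-response fit.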

Influenza A virus [5] = test: Antiviral activity against Influenza A virus (A/WSN/1933(H1N1)) infected in MDCK cells at MOI of 2 assessed as decrease in viral load after 18 hrs by immunofluorescence analysis; format: functional, organism-based
Outline: (§1)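 MDCK or A549 cells, 0.32 x 10^6 per well, were held 24 h serum-free to 80% confluence and then infected at MOI 2. Compound (0.1–500 µM) or vehicle was added right after virus adsorption. At 18 h, viral NP was read by immunofluorescence and corrected for cell number by DAPI. Runs were in triplicate, repeated at least twice, and IC50 came from a dose-response fit.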

[6] = Cytotoxicity against MDCK cells assessed as reduction in cell viability after 48 hrs by trypan blue staining based method; design: species or system Canis lupus familiaris; conditions: dog
Outline: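 MDCK cells, 3.2 x 10^5 per well, were grown 24 h and then exposed to serial compound dilutions under the same conditions as the MTT test. At 48 h, cells were washed, trypsinised and stained with Trypan blue, and viable and dead cells were counted by phase-contrast microscopy.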

[7] = Selectivity index, ratio of CC50 for MDCK cells to IC50 for Influenza A virus (A/WSN/1933(H1N1)) infected in MDCK cells at MOI of 10^-3 after 48 hrs; format: toxicity, cell-based; conditions: dog, read-out: Ratio CC50/IC50
[8] = Selectivity index, ratio of CC50 for MDCK cells to IC50 for Influenza A virus (A/WSN/1933(H1N1)) infected in MDCK cells at MOI of 2 after 18 hrs; format: toxicity, cell-based; conditions: dog, read-out: Ratio CC50/IC50
Influenza A virus [9] = test: Antiviral activity against Influenza A virus (A/Udorn/1972 (H3N2)) infected in human A549 cells assessed as decrease in viral load after 18 hrs by immunofluorescence analysis; format: functional, organism-based; conditions: A549, 18 h; outline: as §1
[10] = Cytotoxicity against human A549 cells assessed as reduction in cell viability after 48 hrs by MTT assay; format: cell-based
Outline: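 Cells were seeded at 3.2 x 10^5 per well and kept 1 day at 37 °C in MEM without serum. Serial compound dilutions were added and cells incubated a further 48 h. The MTT read-out was absorbance at 550 nm minus 650 nm, and CC50 was taken from a dose-response fit.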

[11] = Selectivity index, ratio of CC50 for human A549 cells to IC50 for Influenza A virus (A/Udorn/1972 (H3N2)) after 18 hrs; format: toxicity; conditions: read-out: Ratio CC50/IC50
[12] = Selectivity index, ratio of CC50 for MDCK cells to IC50 for Influenza A virus (A/Udorn/1972 (H3N2)) infected in MDCK cells at MOI of 2 after 18 hrs; format: toxicity, cell-based; conditions: dog, read-out: Ratio CC50/IC50
Influenza A virus [13] = test: Antiviral activity against Influenza A virus (A/Puerto Rico/8/1934(H1N1)) infected in C57BL/6J mouse assessed as recovery of weight loss at 1 mg/mouse/day, ip qd treated up to day 2 starting at 5 to 10 mins post infection measured up to day 12 relative to control; format: functional
Outline: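 Intranasal A/PR/8/34 challenge at 500 PFU in female C57BL/6J mice, 5–6 weeks old, under ketamine/xylazine. Dosing was i.p. once daily on days 0, 1 and 2, starting 5–10 min post-inoculation; 1 mg/mouse is 50 mg/kg and 8 mg/mouse is 400 mg/kg. There were 10 mice per group, with saline vehicle. Survival and body weight were scored daily, with 20% weight loss as the mortality endpoint.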

Influenza A virus [14] = test: Antiviral activity against Influenza A virus (A/Puerto Rico/8/1934(H1N1)) infected in C57BL/6J mouse assessed as decrease in viral load in bronchoalveolar lavage at 1 mg/mouse/day, ip qd treated up to day 2 starting at 5 to 10 mins post infection relative to control; format: functional
Outline: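 Female C57BL/6J mice, 5–6 weeks old, were anaesthetised with ketamine/xylazine (43/5 mg/kg) and inoculated intranasally with A/PR/8/34 at 500 PFU. Treatment was i.p. once daily on days 0, 1 and 2, starting 5–10 min after inoculation; 1 mg/mouse is 50 mg/kg and 8 mg/mouse is 400 mg/kg. BAL infectious titre was measured by plaque assay against saline-treated mice.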

[15] = Cytotoxicity against MDCK cells assessed as reduction in cell viability after 24 to 72 hrs by MTT assay; conditions: dog
Influenza A virus [16] = conditions: 50 uM
Influenza A virus [17] = test: microbe, parasite or virus in culture; conditions: MDCK, 18 h
[18] = Safety index, ratio of compound CC50 to naproxen CC50 for MDCK cells by MTT assay; format: ADME, cell-based, Canis lupus familiaris; conditions: dog
Influenza A virus [19] = test: Antiviral activity against pandemic Influenza A virus (A/Netherlands/602/09(H1N1)) infected in MDCK cells at MOI of 10^-3 assessed as decrease in viral load after 18 hrs by immunofluorescence analysis; format: functional, organism-based
[20] = Selectivity index, ratio of CC50 for MDCK cells to IC50 for pandemic Influenza A virus (A/Netherlands/602/09(H1N1)) infected in MDCK cells at MOI of 10^-3 after 18 hrs; format: toxicity, cell-based; conditions: dog, read-out: Ratio CC50/IC50
Influenza A virus [21] = test: Stabilization of Influenza A virus nucleoprotein assessed as melting temperature at 5 to 15 uM measured for 5 mins
Outline: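 Recombinant NP, over 80% monomeric, was used at 5–15 µM with compound at a 1:1 ratio in 20 mM Tris pH 7.4, 50 mM NaCl. Mean size was followed by dynamic light scattering (10 scans over 5 min per point) while heating at 1 °C/min up to 70–80 °C. Tm was taken from the maximum of the first-derivative curve, and analyses were done in triplicate.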

[22] = Binding affinity to biotin labelled Influenza A virus nucleoprotein by surface plasmon resonance analysis

Question: Which results are given for `COc1ccc2cc([C@H](C)C(=O)O)ccc2c1` [NAPROXEN]?
Answer: Tm (Influenza A virus [1]): 41 °C; Ki [2]: 0.25 µM; inhibition (active/not active) (MDCK): inactive; inhibition (Influenza A virus [3]): inactive; IC50 (Influenza A virus [4]): 16 µM; IC50 (Influenza A virus [5]): 100 µM; CC50 at 48 h [6]: 1000 µM; selectivity ratio at 48 h [7]: 87; selectivity ratio at 18 h [8]: 14; IC50 (Influenza A virus [9]): 112 µM; CC50 at 48 h [10]: 1400 µM; selectivity ratio at 18 h [11]: 12.5; selectivity ratio at 18 h [12]: 12; Activity (Influenza A virus [13]): 85%; fold change (FC) (Influenza A virus [14]): 2; CC50 [15]: 1400 µM; inhibition (Influenza A virus [16]): inactive; IC50 (Influenza A virus [17]): 120 µM

Question: For `COc1ccc2cc(-c3c(C(=O)O)cc(Oc4ccc(N)cc4)cc3C(=O)O)ccc2c1`, which Tm (Influenza A virus [1]) is on record?
Answer: 38 to 47 °C

Question: What about the “inhibition (active/not active)” value (MDCK) of the same compound?
Answer: Active

Question: And the CC50 at 48 h [6]?
Answer: ≥ 10000 µM

Question: And the selectivity ratio [18]?
Answer: 10

Question: And the IC50 (Influenza A virus [19])?
Answer: 21 µM

Question: What about the selectivity ratio at 18 h [20] of the same compound?
Answer: 619

Question: With `COc1ccc2cc(C(CC(=O)O)CC(=O)O)ccc2c1` as the compound, how does the “inhibition (active/not active)” value (MDCK) read?
Answer: inactive

Question: What about the Tm (Influenza A virus [21]) of the same compound?
Answer: 25 to 45 °C

Question: What about the Ki [22] of the same compound?
Answer: 0.8 µM
